Reference: article PMC5977998 (Journal of the American Chemical Society, 2017)

Columns and labels:
[1] = system: BCL2 i-motif / BCL2 transcription; settings: cited from earlier work
HEK293 = experiment: MTS cytotoxicity assay in HEK293; assay type: cell-based, human; settings: read-out: IC50 in HEK 293
[2] = system: PDGFR-β NHE WT 41-mer (FL Pu41); assay type: binding, human; settings: CD spectral and thermal melt analysis
Method in brief: (§1)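 Oligo at 5 μM final in 50 mM Tris-HCl with 50 mM K+, pH 7.4. Heated to 95 °C for 5 min, slowly cooled, then incubated 30 min with molar equivalents of compound or DMSO. CD 230–330 nm at room temperature, triplicate scans averaged and baseline-corrected. Melt at 262 nm from 20 to 95 °C at 1 °C/min. Tm by nonlinear regression, ±1 °C.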

[3] = system: PDGFR-β promoter WT-NHE luciferase construct; experiment: Luciferase reporter assay, WT-NHE construct; assay type: cell-based, human; settings: 24 h
[4] = system: PDGFR-β promoter R1 mutant NHE luciferase construct; experiment: Luciferase reporter assay, R1 NHE construct; assay type: cell-based, human; settings: HEK 293, 100 μM, 24 h
[5] = system: NO-NHE luciferase construct; experiment: Luciferase reporter assay, NO-NHE construct; assay type: cell-based, human; settings: HEK 293, 100 μM, 24 h
[6] = system: PDGFR-β Py41 WT i-motif FRET probe; experiment: i-motif FRET assay, WT probe; assay type: binding, human; settings: probe 20 nM, compound 200 nM, 30 min
[7] = system: PDGFR-β Py41 R1 mutant i-motif FRET probe; experiment: i-motif FRET assay, R1 mutant probe; assay type: binding, human
WT PDGFR-β i-motif = experiment: CD spectral and thermal-melt analysis with WT i-motif; assay type: binding, human; settings: increasing concentrations of compound
Method in brief: (§2)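 Oligo at 5 μM final in 10 mM sodium cacodylate, pH 6.5. Heated to 95 °C for 5 min, slowly cooled to room temperature, then given molar equivalents of compound or DMSO for 30 min. CD spectra 230–350 nm at room temperature, triplicate scans averaged and baseline-corrected. Melts followed at 286 nm, 20–95 °C at 1 °C/min. Tm by nonlinear regression.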

[8] = system: R1 mutant PDGFR-β i-motif; experiment: CD spectral and thermal-melt analysis with R1 mutant i-motif; assay type: binding, human
Method in brief: as §2

SK-N-SH = experiment: MTS cytotoxicity assay in SK-N-SH; assay type: cell-based; settings: read-out: IC50 concentration in SK-N-SH
PDGFR-β transcript = experiment: qRT-PCR of PDGFR-β transcript in SK-N-SH; assay type: cell-based; settings: 24 h, relative to DMSO control
[9] = system: PDGFR-β 3′-end G-quadruplex; experiment: CD spectral and thermal-melt analysis with constituent PDGFR-β G-quadruplexes; assay type: binding, human
Method in brief: as §1

[10] = system: PDGFR-β NHE G-quadruplexes; settings: cited from earlier work

In the case of `CC(C)CCC[C@@H](C)[C@H]1CC[C@H]2[C@@H]3CC[C@H]4C[C@H](NC(=O)C[N+]5(C)CCCCC5)CC[C@]4(C)[C@H]3CC[C@]12C.[I-]` [IMC48], the “effect on BCL2 transcription” value [1] is listed as “increased BCL2 transcription”.
In the case of `COc1ccc2c(c1)CN([C@@H](C)[C@H]1CC[C@H]3[C@@H]4CC[C@H]5C[C@@H](O)CC[C@]5(C)[C@H]4CC[C@]13C)CO2` [IMC76], the “effect on BCL2 transcription” value [1] is given as “decreasing BCL2 transcription”.
With `CN1CCc2ccccc2C1Cc1ccccc1NC(=O)c1sc2ccccc2c1Cl` (stereo not shown) [NSC309874] the IC50 (HEK293) was greater than 100 µM, the “interaction with PDGFR-β G-quadruplex-forming sequence” value [2] was “negligible interaction” and the “downregulation of luciferase activity, WT-NHE construct” value ([3]; HEK 293, 100 μM) was “approximately 45%”. For the same compound, the “downregulation of luciferase activity, R1 NHE construct” value [4] was roughly 50%, the “effect on luciferase activity, NO-NHE construct” value [5] was “does not inhibit transcription” and the “increase in FRET signal, WT probe” value [6] was 170%. The “increase in FRET of the R1 mutant” value ([7]; FRET (pH 6.6) high-throughput screening) was “more than 2 fold”, the “increase in FRET signal, R1 mutant probe” value ([7]; probe 20 nM, compound 200 nM, 30 min) was 218% and the “shift in λMAX of CD spectrum of WT i-motif” value (WT PDGFR-β i-motif) was “from 286 to 279”. The “effect on Tm of R1 mutant i-motif” value ([8]; CD thermal melt) was “small increase in Tm”, the “effect on CD of R1 mutant i-motif” value ([8]; increasing concentrations of compound) was “little change in the CD” and the IC50 (SK-N-SH) was 100 µM. For the same compound, the “reduction of PDGFR-β expression” value (PDGFR-β transcript; 0.5 IC50 (50 μM)) was “approximately 25%” and the “reduction of PDGFR-β expression” value (PDGFR-β transcript; IC50 (100 μM)) was roughly 50%.
For `Cc1c2ccncc2c(C)c2c1[nH]c1ccc(OCCN(C)C)cc12` [NSC338258], the “increase in thermal stability of 3′-end G-quadruplex” value ([9]; 1 mol equiv of compound) was 4 °C, the “increase in thermal stability of 3′-end G-quadruplex” value ([9]; 2 mol equiv of compound) was 9 °C and the “selectivity of luciferase inhibition WT-NHE versus NO-NHE” value ([3]; IC50 and 50% IC50 concentrations) was “moderate degree of selectivity”. For the same compound, the “binding to PDGFR-β NHE compared with MYC promoter G-quadruplex” value [10] was “binds almost as well to the PDGFR-β NHE as to the MYC promoter G-quadruplex”.
In the case of `Cc1oc2nc1-c1nc(co1)-c1nc(co1)-c1nc(co1)-c1nc(co1)-c1nc(co1)C1=NC(CS1)c1nc-2c(C)o1` (stereo not shown) [telomestatin], the “G-quadruplex binding selectivity in PDGFR-β NHE” value [10] is given as “appeared to bind selectively to the 3′-end G-quadruplex” and the “effect on PDGFR-β” value [10] is given as “produced a decrease in PDGFR-β”.
